Data on 23 sequences can be found in the EternaBench riboswitch data.

The data set concerns MS2 coat protein. The data set is described as follows: apparent Kd, MS2 coat protein; higher = weaker binding; RNA-MaP array. An outline of the steps:
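RNA designs were transcribed from sequenced DNA templates on an Illumina sequencing chip and then incubated at room temperature with fluorescently labeled MS2 coat protein at 1.5 nM to 3 μM, with or without input ligand, in Tris-HCl pH 7.5 buffer containing KCl, MgCl2, BSA, DTT, tRNA and Tween20. Incubation lasted 0.8–1.5 h at the lowest protein concentrations and 10–20 min at the highest. Apparent Kd is the median of binding-curve fits made for each cluster. Designs measured on fewer than 10 clusters were excluded.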

[1] abbreviates: designed as: ON switch for flavin mononucleotide, no ligand.
The mark [2] stands for this setting: ligand present: flavin mononucleotide, designed as: ON switch for flavin mononucleotide.
Setting [3] is: designed as: OFF switch for flavin mononucleotide, no ligand.
The mark [4] stands for this setting: ligand present: flavin mononucleotide, designed as: OFF switch for flavin mononucleotide.
Setting [5] is: designed as: OFF switch for theophylline, no ligand.
Where [6] appears, read: ligand present: theophylline, designed as: OFF switch for theophylline.

Usually apparent Kd stands for the concentration giving half-maximal binding under the conditions of the assay. “UAGUAAACCGCAGGAUAUCCAACUUGGGCACCAGGAGAAGGGCGAUUAACAUGAGGAUCACCCAUGUAUUCGGAGAGCUUACCU”: the “apparent Kd” value under setting [1] stood at 10.4 nM and the “apparent Kd” value under setting [2] turned out to be 9.18 nM.
Turning to “UUCCUGAAAGGAUAUACCUGGCCCGUGAACUGGAUAAAAGCACAUGAGGAUCACCCAUGUAGAAGGUUCGAUUA”, the “apparent Kd” value is 7.14 nM under setting [3] and 7.02 nM under setting [4].
With “AGUGCUACGUGUAAUCAAAGAGAACCAGAUACCAGAUUAGCAUACAUCCCUUGGCAGCUGCAUACAUGAGGAUCACCCAUGUCAG”, the “apparent Kd” value was found to be 37.2 nM under setting [5] and 39.1 nM under setting [6].
Regarding “AUAGUGCGGCUGAAGGAUAUGGAACCCGCGACAUGAGGAUCACCCAUGUACUUAAGCGACAUUUGCCAGAAGGUCAAGCAUUCCAU”, the “apparent Kd” value was determined as 13.3 nM under setting [1] and 11.2 nM under setting [2].
Turning to “AAGACGGUUCAGAAGGUCUCUAAGCAGGUUACAGAAGGAUAUGAUGCGGACACAUGAGGAUCACCCAUGUUCUAGGGUACCCUA”, the “apparent Kd” value runs as follows: under setting [1], 22.1 nM; under setting [2], 19 nM.
With “UGACACAUGAGGAUCACCCAUGUUGGGUAAUGUUAACGUACAAGAAGGGCAGCCGGCCGGACGUUGCAGGAUAUUGUAGCGCGA”, the “apparent Kd” value runs as follows: under setting [3], 41.7 nM; under setting [4], 31.1 nM.
For “AAUGUACAUGAGGAUCACCCAUGUCGUCUACUUAGAGGAUAUGAUUGGUUACCCAGCUGAUCAGAAGGCUACCGUC”, the “apparent Kd” value runs as follows: under setting [1], 14.1 nM; under setting [2], 11.9 nM.
“GGAGGCCUUAGGGAUACCAGCUAAGUUGAGUACAUGAGGAUCACCCAUGUGUUCCCAGAGAGCCCUUGGCAGCCCUCAUCCGUUC”: the “apparent Kd” value (designed as: ON switch for theophylline, no ligand) stood at 11.6 nM and the “apparent Kd” value (ligand present: theophylline, designed as: ON switch for theophylline) is 10.8 nM.
Turning to “CCGACACAGAAGAAGGCUUUUGGUCUUAGCAGAAGAGGAUAUUCCUGUGUUCCGCGUACAUGAGGAUCACCCAUGUGUGAGCAC”, the “apparent Kd” value worked out at 6.59 nM under setting [3] and 7.46 nM under setting [4].
Regarding “GCCCGUUAUUAGAAGGGUAUUCGGAUAUGCAUUCCUUACAUGAGGAUCACCCAUGUACCGCGAGUACAGGAUAUAAAACCGCCA”, the “apparent Kd” value worked out at 75.2 nM under setting [3] and 69.7 nM under setting [4].
Taken in the same sequence, the figures for “GGCCUUUCGGUAAGGAUAUCCCUCCGCGCAGAUUGGGAGAAGGUACAUGAGGAUCACCCAUGUUUUAUGGCUGC” were 9.4 nM and 10.8 nM.
With “AGUGUAUACAAGAAGGAACAUGGACUAGGAUUGUUAGGAUAUUGCAUAAACAUGAGGAUCACCCAUGUGCGACACGCCCACAUC”, the “apparent Kd” value runs as follows: under setting [1], 35.4 nM; under setting [2], 21.7 nM.
Turning to “GUCCUACAUGAGGAUCACCCAUGUGGUCGUGGUAUAGGAUAUUAGGACUUUGUAAUCAGUUAAGAAGGAUAUCACU”, the “apparent Kd” value was 60.1 nM under setting [1] and 17.4 nM under setting [2].
For “CUUAAGUGAGGAUAUCGUGGGACUACAUUAAUGAGAAUCAGCGAGAAGGCACAUGAGGAUCACCCAUGUGGUAA”, the “apparent Kd” value reads like this: under setting [3], 18.6 nM; under setting [4], 76.2 nM.
Consider “GCAAAAUACAUGAGGAUCACCCAUGUUAAGUGGGCCUGAACAAGAAGGCAGCAAAUUUUAUUUUCUGAGGAUAUUGGCAUAUAU”, for which the “apparent Kd” value is, setting by setting: under setting [3], 30.2 nM; under setting [4], 36.8 nM.
Consider “UUAUAUUCUCAAUCGCCAUGUGCUUUAGAUACCAGUCUGAUAAAUGACCCUUGGCAGCUAGAGACAUGAGGAUCACCCAUGUCUU”, for which the “apparent Kd” value was determined as 10.6 nM under setting [5] and 29.8 nM under setting [6].
In the case of “UUCUCAUCGUACAUGAGGAUCACCCAUGUCUCCCAUUUACCCUAGGAUAUGAAAGACCUUUACUCUCAGAAGGAGGAUGAUGCA”, the “apparent Kd” value stood at 63.2 nM under setting [1] and 51.9 nM under setting [2].
“UAUGUAUAGAAGGAUAUCUAAUUACGCCCGAUAAGAGAAGGUCUGACAUGAGGAUCACCCAUGUUAUGGGAGGC”: the “apparent Kd” value under setting [3] turned out to be 18.1 nM and the “apparent Kd” value under setting [4] is 23.3 nM.
On to “GUAACUCAGGUCAGGAUAUUCGAGUAAGGGAAAACGAAGAAGGGACAUGAGGAUCACCCAUGUAACACGACUAU”, for which the “apparent Kd” value runs as follows: under setting [3], 18.1 nM; under setting [4], 86.3 nM.
The matching figures for “CAGGGAAGAUGAGGAUAUCAUAGGAGGAUAUGUCGACACAUGAGGAUCACCCAUGUCGCUUACGUUGAGAAGGCAUUGACGUGU”: 13.2 nM and 11.3 nM.
Taken in the same sequence, the figures for “UCAACAUGAGGAUCACCCAUGUCAUCGGCGUUCUCAGACACUAGAAGGAACAGGCGUAUCUGCGGUUAGGAUAUAGACACACAU” were 31.3 nM and 31 nM.
The matching figures for “UAGGUUAGGUAGAAGGGCAAGUAAUUCCACAUGAGGAUCACCCAUGUUCCUGUUUGGGAGGCUGUGCAGGAUAUACGAAAAUAA”: 117 nM and 153 nM.
“GCCAGCAGUACAUGAGGAUCACCCAUGUCCCUUGUACUUUUAUAGGAUAUACGAGUGGCUACCAUGUAGAAGGAUAGAAUUGUC”: the “apparent Kd” value was 932 nM under setting [3] and 606 nM under setting [4].
